Test system: MS2 coat protein
Assay: apparent Kd, MS2 coat protein; higher = weaker binding; RNA-MaP array; FMN 200 µM where present
Outline: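 Green signal from SNAP-549-labelled MS2 coat protein was normalised to red-channel RNA signal and to the median Fmax of control clusters. The protein was titrated from 0.7 or 1.5 nM, doubling to 3 µM, without and then with constant ligand, over designs transcribed by stalled E. coli RNA polymerase on Illumina sequencing-chip clusters, in 100 mM Tris-HCl pH 7.5, 80 mM KCl, 4 mM MgCl2, BSA, DTT, yeast tRNA and Tween-20. The apparent Kd is the median of filtered per-cluster binding-curve fits.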

[1] = designed as: OFF switch for flavin mononucleotide, no ligand
[2] = ligand present: flavin mononucleotide, designed as: OFF switch for flavin mononucleotide
[3] = designed as: ON switch for flavin mononucleotide, no ligand
[4] = ligand present: flavin mononucleotide, designed as: ON switch for flavin mononucleotide

Sequence	apparent Kd [1] [µM]	apparent Kd [2] [µM]	apparent Kd [3] [µM]	apparent Kd [4] [µM]
AUGUUGUCAGGAUAUCUUACAUAACAAUCGUUGUUACCAUUGGAGAAGGGACAUGAGGAUCACCCAUGUUAGCC	0.0208	0.023		
GUUGCUUUCCGAGGAUAUUCAGGGCGUGGCUAUACAUGAGGAUCACCCAUGUGGCGGAAGCCUAGGGAGAAGGCGGGCUGCUUC			0.0184	0.0163
AGUACUCAAAGAGUACCCAUACGGACAUGAGGAUCACCCAUGUAGGAUAUGCUACUCAAAGAGUAGUAGAAGGACAUGUUCCUC	0.0124	0.0436		
AAUACAUGAGGAUCACCCAUGUGCAUUGUUUAAGAGGAAGCACAGGAUAUGCAGCCAAUCGGUUAGCAGAAGGGUGACUUCAAC			0.0852	0.0816
GGACGUCCCAUUAACAUGAGGAUCACCCAUGUCAAAAGACAUGAGGAUAUGGUACCUAAUUGGUACCAGAAGGCAUGGACGUCC			1.21	0.106
AAUAUGAGCUGGAAUAAACCUGAAACAUGAGGAUCACCCAUGUAGGAUAUCAGCACGAUAAGUGCUGAGAAGGACAACCAGCUC	0.0146	0.0166		
CAGGUAGACUGAGGAUAUACAAUAAACAGCUAGUCUAUCUAGCUGCCCACAUGAGGAUCACCCAUGUAGAAGGCAGUCUGCCUG	0.0181	0.0525		
CCUCUAACCUAGGAUAUAGGUAGACCUAGUCGCCUAGAAGGAGGUACAUGAGGAUCACCCAUGUAUAUUGGGCU	0.277	0.127		
AGGUUGGGAGGAUAUCCAAUAUAUGACAUGAGGAUCACCCAUGUUUCCACUCGUACCUCCGGAGAAGGCCCUUCCA	0.0217	0.023		
UCAUUUUACACAGGAUAUAUUCAUAUACAGUUGUUUGGCUCUUACAUGUUAGUAGAAGGGUGCAACAUGAGGAUCACCCAUGUA			0.279	0.274
UGAUACUAGGGAGGAUAUGGGAAGAUACAUGAGGAUCACCCAUGUUUAAGAAUGCCGAGAGGCAACUAGAAGGCCCUAGUACCU			0.538	0.0213
ACAAAUGGAGGAUAUACAUGAGGAUCACCCAUGUUUAUCCUACAUAUGUGAUCCUCAUGUAGAAGGCCAUAUGA	0.011	0.0106		
CGCUAGGAUGGGUCUAAUGGACCACAGGAUAUGCUUGUACAUGAGGAUCACCCAUGUAAUAUUGUGCAGAAGGGUGGAUUCGCG			0.076	0.0109
CUUUCGUGAGGAUAUGAAACUUCGAUCGUGAGAUCGAGGCUACAGAAGGCACAUGAGGAUCACCCAUGUUCCUC	0.0346	0.42		
CUUUUGUGAGGAUAUUAGUAGUAAAUUAAUAAAAUUACUACUGAGAAGGCACAUGAGGAUCACCCAUGUUCCUC	0.0307	0.19		
AAGAGGCUAGGAUAUACAUGAGGAUCACCCAUGUGAGGGCACGGCCGGCGCGUGGCCGGUAGAAGGAGUCAAAA	0.0213	0.0226		
AGAUGGUAUAUAGGAUAUCAUGUGCAAACAUGAGGAUCACCCAUGUAGAGACGUCAGUCUAAUAAUGAGAAGGAUAUACCAUCU			0.0371	0.00997
AAAAACAGAGGAUAUACAAAAUUAUGACGAAAGUCAUAAAAACAUGAGGAUCACCCAUGUAGAAGGCUGGAAAA	0.0304	0.0289		
UGAUGACCUGUACCUAGUUGGUGACAUGAGGAUCACCCAUGUCAGGAUAUCGGGUUUGAAAACAACGAGAAGGGACAACGGGCG	0.0126	0.013		
AUAAUAAAGGAGGAUAUCGUAUCGGAAACGAUACGAGAAGGUCUAACAUGAGGAUCACCCAUGUUCCUCAAAUA	0.0436	0.068		
GAUCAACAUGAGGAUCACCCAUGUGAGGAUAUGUAUCAUAGAUCUUCGGAUCUAUGAUACAGAAGGCAUGUGGA	0.204	0.0465		
AAAGCAACAUGAGGAUCACCCAUGUAGGAUAUCGCUAUUGUAAUCAUGAAACAUGAUUACAAUAGCGAGAAGGACAUAUGCUAA	0.00926	0.0108		
AGAGGUCGCACAGGAUAUCAUACAUGAGGAUCACCCAUGUCAGAAAACAAAUGAGAAGGGUGCGCAUUAAUUGCUUGUGAAGAA			0.0151	0.00512
GGUCCACAUGAGGAUCACCCAUGUUAGGAUAUCUCGCCCGAGUCGUUAUGGGCCGGGCAGAGAAGGAAUGUGAA	0.0217	0.0202		
CUUCUGUAAGGAUAUGUAUGCUCCUGGUAUGUCGCGAGGAGACAGAAGGUACAUGAGGAUCACCCAUGUGGGCG	0.168	0.304		
GCGUAAUAGGUGUAGCUAGUCAUUCAAGAAGGGUGGAGAACAUGAGGAUCACCCAUGUAGUUUAUACAGGAUAUUGAUAUACGC			0.552	0.138
ACAGCUGAAGGAUAUACUUGGGAAAAAAAAAAAAAAAAAAAACAUGAGGAUCACCCAUGUAGAAGGUCAGCUGA	0.103	0.06		
CGUUCACAUGAGGAUCACCCAUGUCAGAUUUGGUCAGGAUAUGGUCUGCUUUCGCUAUUUCCAGAAGGGACUUUUG			0.0286	0.0248

Sequence	apparent Kd [1] [µM]	apparent Kd [2] [µM]	apparent Kd [3] [µM]	apparent Kd [4] [µM]
AAUAUAAAGAGCUGGCUCCAAAUAACAUGAGGAUCACCCAUGUAGGAUAUCAGCACGAUAAGUGCUGAGAAGGACAUCCAGCUC	0.015	0.0156		
ACCAUUUACUAAUCUUCUAUACAUGAGGAUCACCCAUGUUUUGAGGAUAUCAGCGUGAAACACGCUGAGAAGGCAAAACAUUCG	0.0721	0.393		
CUACCGCGUGUGAGGAUAUUAUCACGUUACGGCGCUAAGAAGGUACAUGAGGAUCACCCAUGUCUCAACGGGUG	0.447	0.546		
CCGGAAAUACAGGAUAUAGGAGUCGAUAGACUCCUAGAAGGGUAUACAUGAGGAUCACCCAUGUUCCUUACCGG	0.0459	0.0502		
GGAUAGGACAGAGGAUAUACGUGCUAGAGAUCCUAGCAAAAUUUCCUCACAUGAGGAUCACCCAUGUAGAAGGCUGUCCUAUCG	0.0155	0.417		
AAGUAUAGAGGAUAUAGUAGGUACAACAUGAGGAUCACCCAUGUUCUUCAUAACGUAUUUCUAGAAGGCUGAUAAA	0.156	0.353		
GCUGCUAUCACAGGAUAUUACAUGGGAAAGAGUACAUGAGGAUCACCCAUGUAAAAGAUCAUAAAUAAGAAGGGUGAUAGCAGC			0.15	0.256
GUGUAGUUAGGAUAUGCUGGAAUCUAGCGAAGCUAGGUUCCACAUGAGGAUCACCCAUGUAGAAGGGACUACAC		0.073		
GUCCUACAUGAGGAUCACCCAUGUGAGGAUAUGGAUUCGCUGGCCGUAGCCAGUGGAUCCAGAAGGCGCGUGAU	0.0631	0.0648		
AGUGAGCAGACAGGAUAUCCACUCAGGUCUGAGUCAACGACAUGAGGAUCACCCAUGUCCUAAAAGGAGAAGGGUCAUGGUCGU			0.198	0.107
GUAGCAUACCGAGGAUAUUCAUUACAUGAGGAUCACCCAUGUUUUAUAGGCCGAUUACGGCCUUGGGAGAAGGCGGAAUGCUAC			0.0148	0.0111
GCACUGGAUGUAGGAUAUCAGGACGAUAAGUCCUGAGAAGGACAUGAGGAUCACCCAUGUGCCUUAACCAGUGCAUAUAAUAUA	0.0129	0.0173		
UAAUUUUGUCAAGGAUAUGUAAUAUAGAUUAGAAAACAUGAGGAUCACCCAUGUAUAUGGUGGGAACAGAAGGUGAAUGGUGUA	0.165	0.155		
CUUGUUUAUGUGAGGAUAUACUGUUAGUAAUGUUUGUAGAAGGUACAUGAGGAUCACCCAUGUUUAUUUUUUUU	0.0205	0.0197		
AUAAAAGUGACAUGAGGAUCACCCAUGUGAAUUAGUAGUAGCAGAAGGCACGUGGGAAGACCAAGUGAGGAUAUGUAACUUUAG			0.625	0.0593
CAUAACUUUUCUCAUGUAAACAUGAGGAUCACCCAUGUAAUGAGAAGGAGGCGGCAGAGAGCAUCCUAGGAUAUCAGAAUUGUU	0.00702	0.00674		
GGGUACAUCGGAGGAUAUCAUGUAAUUACAUGAGGAUCACCCAUGUCGAUGGAGACAUCGGAGAUUGAGAAGGCCGAUGUACCG			0.316	0.0124
CGUUUUUAUGUAGGAUAUGCUUGUGGUAAGAUAGCAGAAGGACAUGAGGAUCACCCAUGUUAAUGAUAGAGAUUUUAUGUGGCG	0.0378	0.0614		
GGUGCAUAUGAGAAGGCGAUCAUGAAACAUGAUCGAGGAUAUCAUGUAAACAUGAGGAUCACCCAUGUAUGGGAAUAAUGCACC			0.112	0.0104
GGAGGACAUGAGGAUCACCCAUGUGGAUGAUCGCUAGGAUAUGCGUAAAGGAGGAGUGGUGCAGAAGGAGUGGGAU			0.464	0.36
UGUUCUAUGUAGAAGGCCCAUAUCUGUACUUAGGGAGGAUAUACAUGAGGAUCACCCAUGUGUAGAGCUGGUGGACUGGACAGC	0.0209	0.0325		
AAAACUUCAGAGAAGGACCCAUUGGCGUAAUGGGUAGGAUAUCUGACUUGAGGUGUCCUGACAUGAGGAUCACCCAUGUAUAAA	0.381	0.046		
UCGUGAAGGAUAGGAUAUGGACAUGAGGAUCACCCAUGUACAUGGGAAUGUAUACUGAAUUUGUACUAGAAGGGUUACAUAAAU	0.0498	0.0367		
UUUUAACAUGAGGAUCACCCAUGUCGUUCAAAUCAAGGAUAUCAAGCGUGUGCGCACGCUUGAGAAGGUGAAGCUC			0.0542	0.191
AUAUAAUAUCAGGAUAUGACUAGCUGCGGCUAGUCAGAAGGGAUGACAUGAGGAUCACCCAUGUGAUCAUAUAU	0.0333	0.151		
AUAGCUCUCUAGAAGGUCCAACCAGUAUACCAUCAGGUAUAUACGGUAGGGAGGAUAUGGGACAUGAGGAUCACCCAUGUGUAG			0.0578	0.0448
UUGUUGUGUGGAGGAUAUGCACUAACUGUUAGCGCAGAAGGCCACAUGAGGAUCACCCAUGUCCGGGUUACUGCCUAAGGAGUG	0.0719	0.23		

From the EternaBench riboswitch data
